Bioassay records from PubChem.
Cav3 T inh: inhibitors of human Cav3.2 T-type calcium channel; O95180; Cav3.2-expressing cells, Fluo-4 calcium fluorescence FDSS; hits give low values; B-score at 10 µM; hit rate 4% among 100,000;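 active = single-dose well whose peak fluorescence ratio is a statistical outlier from its plate by either plate-standardised score or position-corrected B-score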
PostGolgi yeast: growth inhibition of a yeast mutant, post-Golgi transport screen. post-Golgi transport phenotypic cell assay. inhibition, % at 10 µM. hit rate 0.9% among 98,000;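 note: yeast cells grown in 1536-well plates; yeast grown about 18 h at 30C before absorbance read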
tolC growth inh: E. coli tolC mutant growth inhibition; E. coli BW25113 tolC mutant growth, OD615; hit rate 2.2% among 65,000; AID 573; growth inhibition, % at 10 µM (by protocol);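 active = growth inhibition at or above a cutoff equal to the mean over every tested compound plus 3 SD, cut at about 60% in these data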;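 note: growth measured after 20 h incubation at 37 °C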
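Signal: optical density read at 615 nm; Assay system: E. coli ΔtolC::kan strain BW25113; Times: 20 h incubation with compound, 37 °C; Dosing: 10 µM final, single dose.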
Ecoli WT expand: E. coli BW25113 growth inhibition, expanded screen | growth inhibition, % at 100 µM | hit rate 0.15% among 98,000 | OD600 absorbance | AID 710;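 active = growth inhibition above about 50% at one test dose, limit read from the data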;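 note: growth measured after 20 h incubation at 37 °C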
PostGolgi ctrl: yeast control strain growth, post-Golgi counter-screen; AID 738; inhibition, % at 10 µM; hit rate 5% among 98,000; efflux-deficient yeast background strain, growth absorbance A615, 16 h
The depositor's hits bear a star; / = no result given. Rows were chosen to be rich in hits. Some 8.4% of all compounds tested hit in one or more screens of this group. Cut-off read from the data, not from the text of the source, unless noted: active = inhibition above about 30%; inactive = the rest.

SMILES	Cav3 T inh	PostGolgi yeast	tolC growth inh	Ecoli WT expand	PostGolgi ctrl
CCCc1nn2c(=O)c(C(c3cccc(Cl)c3)c3c(O)nc4sc(CCC)nn4c3=O)c(O)nc2s1	0.13	17	/	-1	10
O=C(NCc1ccc2c(c1)OCO2)c1ccc(N2CCCC2=O)cc1	0.053	1	/	3	4
CC(C)c1cc(Nc2cccc(O)c2)cc(C(C)C)c1O	-0.11	/	14	/	/
COc1ccc(C(CC(=O)O)NC(=O)COc2ccccc2)cc1 (configuration not stated)	1.2	3	-21	-3	11
O=C(O)CSc1nc2ccccc2o1	/	5	-18	-21	15
N#CCC(CNc1ncc(C(F)(F)F)cc1Cl)OC(=O)c1cccc([N+](=O)[O-])c1 (configuration not stated)	-2.5	3	/	-4	23
CCN(CC)CCCN1C(=O)C(O)=C(C(=O)c2cccs2)C1c1ccccn1 (configuration not stated)	0.23	/	-13	/	/
CCCCNc1ncnc2c1cnn2-c1ccc(Cl)cc1	-1.2	-2	13	3	35*
CCCCNC(=O)Nc1ccc(Br)cn1	-0.7	0	8	9	11
C#CCSc1nnc(-c2cccc3ccccc23)o1	-1.1	/	97*	/	/
COc1ccc(OC)c(-c2nnc(SCC(=O)NC3CCCCC3)o2)c1	-1.5	-3	6	6	7
Cc1ccccc1NC(=O)C1CCCN(S(=O)(=O)c2cccc3cccnc23)C1 (configuration not stated)	1.3	-6	7	0	31*
Cc1ccc(C)c(NC(=O)CC(NCCCN2CCOCC2)C(=O)O)c1 (configuration not stated)	/	/	-16	/	/
N#Cc1ccc(-n2c(-c3ccccc3)nnc2-c2ccccc2)cc1C#N	0.2	4	/	-11	41*
COc1ccc(-c2nc(-c3cccs3)c(-c3cccs3)[nH]2)cc1O	-2.7	-1	97*	-5	31*
CCCC/C(O)=C1\C(=O)CC(C)(C)CC1=Nc1ccccc1OC	-1.9	9	/	0	31*
O=C1CCCN1CCCNCC(=O)N1c2ccccc2Sc2ccccc21	0.65	1	/	1	-1
Cc1ccc2oc(=O)c3cnn(CC(=O)N(CCCN4CCOCC4)Cc4ccco4)c3c2c1	1.7	7	-11	-4	-2
COC(=O)CN(c1nc(C)cc(OC)n1)S(=O)(=O)c1ccc(C)cc1	0.12	-3	0	-3	2
Clc1cccc(CON/C=N/c2ncnc3sccc23)c1	-2.3	21	/	-2	35*
c1ccc(Cn2ncc3c(NCc4ccco4)ncnc32)cc1	1.1	-5	6	-3	-11
CCCSc1ncc(Cl)c(C(=O)Nc2ccc(S(=O)(=O)N3CC(C)OC(C)C3)cc2)n1 (configuration not stated)	1.7	39*	/	-8	21
O=C(O)c1ccccc1C(=O)Nc1nccs1	0.94	-18	/	-4	30*
CCOc1cccc(-c2nn3c(-c4ccco4)nnc3s2)c1	0.37	5	15	-5	43*
CCCCN1C(=O)C2ON(c3ccccc3C)C(c3ccco3)C2C1=O (configuration not stated)	-2.2	-14	61*	-15	25
SMILES	Cav3 T inh	PostGolgi yeast	tolC growth inh	Ecoli WT expand	PostGolgi ctrl
Cn1c(C(=O)N2CCc3ccccc3C2)cc2oc3ccccc3c21	-0.3	-2	69*	-22	56*
CC(=O)Nc1ccc(N2C(=O)CC(N3CCN(Cc4ccc5c(c4)OCO5)CC3)C2=O)cc1 (configuration not stated)	0.11	/	/	/	/
CCC(C)(C(=O)NC1CCCCC1)N(Cc1ccco1)C(=O)Cc1cccs1 (configuration not stated)	-4.7*	-11	/	-3	2
COc1ccccc1C1(CC(=O)N2CCOCC2)CCOC(C(C)C)C1 (configuration not stated)	0.58	-13	5	6	5
CS(=O)(=O)N(CC(=O)Nc1cc(Cl)ccc1Cl)c1ccccc1Cl	-4.7*	-4	/	-12	11
CN(C)c1ccnc2sc(C(=O)NCc3ccccc3)c(N)c12	-0.29	13	20	-12	63*
